Published values gathered from unrelated publications.
Compare with care: the assays were run in different laboratories. pIC50, pKd: −log10 of the molar value.
EGFR: Epidermal growth factor receptor (EGFR, Homo sapiens, UniProt P00533)
EGFR L858R/T790M: Epidermal growth factor receptor (EGFR, Homo sapiens, UniProt P00533, L858R/T790M)

| SMILES | target | read-out | action | technique | quantity | value |
| --- | --- | --- | --- | --- | --- | --- |
| CCc1c(C)c2ccc(OCC(=O)NN=Cc3ccc([N+](=O)[O-])cc3)cc2oc1=O | EGFR | enzyme activity | inhibitor | ATP luminescence | pIC50 | 6.38 |
| Cc1ncc(CN2CCc3ccccc3C2)c2cc(C(=O)c3ccc4c(c3)OCCO4)oc12 | EGFR L858R/T790M | enzyme activity | inhibitor | ADP detection | pIC50 | 7.96 |
| COc1ccc2[nH]c(C(=O)Nc3nc(CC(=O)O)cs3)cc2c1 | EGFR | enzyme activity | inhibitor | ELISA | pIC50 | 5.76 |
| C=CC(=O)N1CC[C@@H](Oc2nc(Nc3ccc(N4CCC(N5CCN(C)CC5)CC4)cc3)c(C(N)=O)nc2CC)C1 | EGFR L858R/T790M | enzyme activity | inhibitor |  | pIC50 | 8.92 |
| Cc1ccc2c(-c3cc4c(CN5CCN(Cc6ccccn6)CC5)cnc(C)c4o3)cc(=O)oc2c1 | EGFR L858R/T790M | enzyme activity | inhibitor | ADP detection | pIC50 | 7.91 |
| O=C(O)Cc1csc(NC(=O)c2cc3ccccc3[nH]2)n1 | EGFR | enzyme activity | inhibitor | ELISA | pIC50 | 6.21 |
| O=C(CCn1c(=O)ccc2ccccc21)N1CCOCC1 | EGFR | enzyme activity | inhibitor |  | pIC50 | 7.28 |
| C=CC(=O)Nc1cc(Nc2ncc(C(=O)OC(C)C)c(-c3cn(C)c4ccccc34)n2)c(OC)cc1N(C)CCN(C)C | EGFR L858R/T790M | enzyme activity | inhibitor |  | pIC50 | 9.22 |
| Cc1c(Cc2ccccc2)c(=O)oc2c(C)c(OCC(=O)NN=Cc3ccc([N+](=O)[O-])cc3)ccc12 | EGFR | enzyme activity | inhibitor | ATP luminescence | pIC50 | 6.50 |
| COC(=O)[C@]12CCC(C)(C)C[C@H]1[C@H]1C(=O)C=C3[C@@]4(C)C=C(C#N)C(=O)C(C)(C)[C@@H]4CC[C@@]3(C)[C@]1(C)CC2 | EGFR L858R/T790M | binding |  | MST | pKd | 5.96 |
| CC(C)=CCc1c(O)c(O)c2oc3c(O)ccc(O)c3c(=O)c2c1CC=C(C)C | EGFR | binding |  | SPR | pKd | 4.72 |
| Cc1ncc(CN2CCN(Cc3ccccn3)CC2)c2cc(C(=O)c3ccc4c(c3)OCCO4)oc12 | EGFR L858R/T790M | enzyme activity | inhibitor | ADP detection | pIC50 | 8.49 |
